Bioassay records: PubChem BioAssay, several laboratories
HSP90 inh – inhibitors of HSP90 luciferase refolding in rabbit reticulocyte lysate | luciferase refolding luminescence, 3 h | inhibition, % at 5.6 µM | hit rate 0.91% among 290,000;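 active = inhibition above the screen-wide mean plus 3 SD, computed separately per campaign, cut at about 16% in these data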;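 also: inhibitors lower the luminescence because luciferase stays unfolded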
SENP8 block-1 – blocks the human protease SENP8. Q96LD8. purified SENP8, Z-RLRGG-aminoluciferin cleavage, luminescence. inhibition, % at 10 µM. hit rate 1.2% among 330,000. AID 2540; in the data active = inhibition above about 50%
SENP6 inh – SENP6 protease inhibition. Q9GZR1. Recombinant SENP6 catalytic domain, aminoluciferin luminescence. inhibition, % at 10 µM. hit rate 1.8% among 330,000. AID 2599;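 active = inhibition above about 50% at the single tested dose, limit read from the data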
SENP1 FRET inh – SENP1 (human) catalytic domain inhibition; recombinant SENP1 catalytic domain, CyPet-SUMO1-YPet FRET cleavage; inhibition, % at 10 µM; hit rate 0.21% among 360,000;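 active = inhibition at least 30% at 10 µM, raw YFP signal under a set limit, fluorescence ratio 0.5 to 1.5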
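Assay system – human recombinant His6-tagged SENP1 catalytic domain enzyme · Input – SENP1 enzyme, 20 pM final · Buffer or medium – Tris pH 8 buffer plus EDTA, NaCl, BME, BSA, NP40, catalase · Schedule – 50 min reaction at room temperature · Technique – FRET read of cyan and yellow fluorescence · Control set – no-enzyme wells low, DMSO-plus-enzyme wells high control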
SENP7 block – inhibitors of human SENP7 protease; hit rate 1.5% among 330,000; inhibition, % at 5 µM; Q9BQF6; recombinant SENP7, Z-RLRGG-aminoluciferin luminescence, 40 min;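 active = inhibition above about 50% at the single test dose, limit read from the data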
SENP8 block-2 – blocks human SENP8 cleavage of Nedd8 substrate; Q96LD8; recombinant SENP8, Nedd8 substrate fluorescence; inhibition, % at 20 µM; hit rate 0.64% among 360,000; AID 602440; in the data active = inhibition mostly above about 40%, no sharp cut-off; inactive = mostly below about 27%
HSP90 confirm – HSP90 inhibition, confirmation assay | hit rate 64% among 2,300 | rabbit reticulocyte lysate, luciferase refolding luminescence, 3 h | AID 1846 | shares compounds with HSP90 inh | inhibition, % at 5.9 µM; in the data active = inhibition above about 18%
luciferase ctr – counter-screen for HSP90 inhibitors: inhibitors of firefly luciferase | shares compounds with HSP90 inh | purified native firefly luciferase, luminescence | inhibition, % at 5.9 µM | hit rate 48% among 2,300 | AID 1847;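 active = inhibition above the mean inhibition of all tested sample wells plus 3 SD, cut at about 10% in these data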
Target sequence (P08659 whole entry, looked up): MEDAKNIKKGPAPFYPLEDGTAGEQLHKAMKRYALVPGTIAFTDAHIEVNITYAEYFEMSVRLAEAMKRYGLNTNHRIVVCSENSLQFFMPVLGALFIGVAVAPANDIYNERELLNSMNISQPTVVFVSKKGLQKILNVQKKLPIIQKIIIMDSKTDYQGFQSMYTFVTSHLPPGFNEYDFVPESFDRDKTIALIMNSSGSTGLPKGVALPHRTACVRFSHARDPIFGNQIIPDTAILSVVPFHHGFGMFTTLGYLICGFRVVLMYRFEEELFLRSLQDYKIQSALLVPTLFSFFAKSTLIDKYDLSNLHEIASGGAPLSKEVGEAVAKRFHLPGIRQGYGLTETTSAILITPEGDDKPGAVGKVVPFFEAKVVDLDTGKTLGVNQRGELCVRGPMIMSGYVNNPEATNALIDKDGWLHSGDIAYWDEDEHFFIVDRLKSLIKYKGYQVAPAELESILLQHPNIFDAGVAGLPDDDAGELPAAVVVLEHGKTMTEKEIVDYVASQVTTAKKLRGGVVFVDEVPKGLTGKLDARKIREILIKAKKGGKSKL
SENP8 confirm – confirmation of human SENP8 protease inhibitors | hit rate 40% among 6,200 | Recombinant SENP8, Z-RLRGG-aminoluciferin luminescence, 60 min | inhibition, % at 12.5 µM | shares compounds with SENP7 block;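 active = mean inhibition across replicates above about 50%, limit read from the data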
SENP6 conf – human SENP6 inhibition, confirmed. recombinant SENP6, Z-RLRGG-aminoluciferin luminescence. inhibition, % at 12.5 µM. hit rate 58% among 6,200. shares compounds with SENP7 block
SENP7 confirm – human SENP7 inhibition, confirmed | shares compounds with SENP7 block | recombinant SENP7, Z-RLRGG-aminoluciferin luminescence, 40 min | inhibition, % at 12.5 µM | hit rate 69% among 6,200
Casp3 SENP sel – inhibits human caspase-3 in SENP selectivity test; shares compounds with SENP7 block; purified caspase-3, Z-DEVD-aminoluciferin luminescence, 60 min; inhibition, % at 12.5 µM; hit rate 60% among 6,200;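 active = mean inhibition above about 50%, limit read from the data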
Target sequence (P42574 28-227 limits assumed): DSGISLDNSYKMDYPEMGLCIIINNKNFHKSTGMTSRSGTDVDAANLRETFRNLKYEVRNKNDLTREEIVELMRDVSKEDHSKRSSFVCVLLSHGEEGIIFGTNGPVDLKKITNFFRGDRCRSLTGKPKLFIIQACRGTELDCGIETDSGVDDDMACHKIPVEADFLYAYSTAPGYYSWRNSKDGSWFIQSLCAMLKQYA
Luc interf – counter-screen for SENP inhibitors: luminescence interference; shares compounds with SENP7 block; Pre-incubated SENP8/Z-RLRGG-aminoluciferin, luciferase luminescence interference; inhibition, % at 12.5 µM; hit rate 39% among 6,200;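 active = mean inhibition above about 50% when retested at one dose, limit read from the data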
Hits are given with their value; – = inactive; · = not tested or not shown. A selection: hits, their analogues and other compounds. The true share with any hit is near 2.9%.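 The calls were made as follows, unless noted: active = mean inhibition above about 50% in the one-dose retest (limit read from the data); inactive = the rest.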

SMILES | HSP90 inh | SENP8 block-1 | SENP6 inh | SENP1 FRET inh | SENP7 block | SENP8 block-2 | HSP90 confirm | luciferase ctr | SENP8 confirm | SENP6 conf | SENP7 confirm | Casp3 SENP sel | Luc interf
Cc1cc(C2=NNC(=NC3CC3)SC2)c(C)n1-c1ccccc1F | 36.0 | 79.7 | – | – | – | – | 85.2 | 76.0 | – | 93.3 | 100.2 | 93.0 | 59.7
CCOc1cc(/C=C2/C(=O)N(c3ccccc3)N=C2C)ccc1OC(=O)c1ccco1 | 27 | – | – | – | 68 | 66 | – | – | – | – | – | – | –
COc1cccc(NC(=O)c2sc(NC(=O)c3ccncc3)nc2C)c1 | 79 | – | – | – | – | – | 80 | 41 | · | · | · | · | ·
O=C(O)c1ccc(-c2nc3ccccc3s2)o1 | 63 | 77 | 91 | – | 78 | – | 80 | 24 | 87 | 84 | 92 | 61 | 82
CCN1C=CC(=C2C(=O)c3ccccc3C2=O)C=C1 | 85.9 | 76.0 | 87.7 | – | 86.1 | – | 92.8 | 86.6 | – | 85.9 | 99.7 | 96.0 | 89.1
COc1ccccc1/C=C/c1nc2ccccc2c(=O)o1 | – | · | · | – | · | – | · | · | · | · | · | · | ·
CCOc1c(Cl)cc(C(=O)Nc2cccc(C(=O)O)c2)cc1Cl | 30.2 | 92.4 | 95.0 | – | 87.7 | – | 47.4 | 9.8 | 95.4 | 96.0 | 100.7 | 53.5 | 96.1
O=C(CSC(=S)N1CCCC1)c1ccccc1 | 19.0 | – | 63.6 | – | 54.2 | – | 42.8 | 43.8 | 52.1 | 51.7 | 77.5 | 69.9 | 55.5
C=C1C(=O)OCC2C(C(=O)O)=CC3C(C)C(C)=CC123 (centres undefined) | · | · | · | – | · | – | · | · | · | · | · | · | ·
COc1cccc(/C=N/Nc2ncnc(N)c2[N+](=O)[O-])c1OC | 27 | – | 68 | – | 72 | – | 80 | 62 | – | – | 64 | 77 | –
COc1ccc(-c2csc(NC(=O)c3ccc(C(C)(C)C)cc3)c2C(=O)O)cc1 | · | – | – | · | – | · | · | · | · | · | · | · | ·
O=C(Nc1cc(Cl)ccc1Cl)c1ccco1 | – | – | – | – | – | – | · | · | · | · | · | · | ·
CCOc1ccc2nc(NC(=O)c3ccco3)sc2c1 | 39 | 92 | 97 | – | 97 | – | 51 | 45 | 93 | 98 | 102 | 96 | 83
CNC(=O)N/N=C(\N)c1ccccn1 | – | – | – | – | – | – | · | · | · | · | · | · | ·
COc1ccc(-c2cn3c(C)c(C(=O)Nc4ccncc4)sc3n2)cc1 | – | – | – | – | – | – | · | · | · | · | · | · | ·
COCCn1c(C)cc(C(=O)CSc2nc3ccccc3s2)c1C | 28 | – | 54 | – | – | – | 67 | 68 | 55 | – | 80 | – | –
C[C@@H]1CNC(=O)c2c(C(=O)N[C@H](C)c3ccccc3)ncn21 | · | · | · | – | · | – | · | · | · | · | · | · | ·
Cc1c(OCc2ccc(C(=O)O)o2)ccc2c3c(c(=O)oc12)CCC3 | 50 | 74 | 82 | – | – | – | 63 | 13 | – | 84 | 84 | – | 57
COc1ccc(C(=O)c2cccc(C(=O)c3ccc(OC)c(C)c3)c2)cc1C | – | – | – | – | – | – | · | · | · | · | · | · | ·
Cc1ccc(NC(=O)CSc2nc(=O)n(CCCN3CCOCC3)c3c2CCCC3)cc1 | · | – | – | – | – | – | · | · | · | · | · | · | ·
O=S(=O)(O)c1cc(O)c2c(O)c(N=Nc3cc(Cl)ccc3O)c(S(=O)(=O)O)cc2c1 | – | – | – | – | – | – | · | · | · | · | · | · | ·
COc1cccc(Nc2nc(-c3sc(NC(=O)c4ccccc4)nc3C)cs2)c1 | 44.9 | – | 59.4 | – | – | – | – | – | – | – | – | – | –
Cc1cc(=O)n2nc(N3CCCC(C(=O)NCCCN4C(C)CCCC4C)C3)sc2n1 (centres undefined) | · | · | · | – | · | – | · | · | · | · | · | · | ·
Nc1cccc2c1C(=O)N(C(=O)c1ccco1)C2=O | – | – | – | – | – | – | · | · | · | · | · | · | ·
CCc1ccc(C(=O)Nc2nc(C)cs2)s1 | 42.9 | 63.0 | 76.1 | – | 81.8 | – | 56.0 | 51.5 | 76.7 | 73.2 | 92.9 | 77.9 | 77.4
SMILES | HSP90 inh | SENP8 block-1 | SENP6 inh | SENP1 FRET inh | SENP7 block | SENP8 block-2 | HSP90 confirm | luciferase ctr | SENP8 confirm | SENP6 conf | SENP7 confirm | Casp3 SENP sel | Luc interf
O=C(N/N=C/C=C/c1ccccc1)c1cccs1 | – | – | – | – | – | – | · | · | · | · | · | · | ·
CN(C)c1ccc(-c2nc3cc(N)ccc3o2)cc1 | 29.5 | 91.1 | 92.8 | – | 95.0 | – | 55.0 | 51.5 | 85.2 | 94.2 | 99.8 | 91.4 | 78.7
CCOC(=O)c1sc(NC(=O)CSc2nnnn2-c2ccccc2)nc1C | – | – | – | – | – | – | · | · | · | · | · | · | ·
Cc1ccn2cc(-c3ccc(Br)cc3)nc2c1 | 39.8 | 94.1 | 91.5 | – | 97.2 | – | 59.8 | 62.1 | 55.9 | 94.0 | 96.2 | 93.7 | –
Cc1ccnc(N=O)c1 | · | · | · | – | – | – | · | · | · | · | · | · | ·
Cc1nc2nc(C)c(NS(=O)(=O)c3ccc4c(c3)CCCC4)c(=O)n2[nH]1 | – | – | – | – | – | – | · | · | · | · | · | · | ·
CSc1cccc(NC(=S)N(CCCN2CCCC2)Cc2cccn2Cc2ccc(Cl)cc2)c1 | – | – | – | – | – | – | · | · | · | · | · | · | ·
CCCCN1C(C)=CC(=C2C(=O)c3ccccc3C2=O)C=C1C | 17.2 | – | 60.2 | – | – | – | 43.2 | 30.9 | 61.1 | 60.3 | 80.8 | 84.7 | –
Cc1ccoc1C(=O)Nc1ccc2ccccc2c1 | 24.2 | 96.3 | 97.4 | – | 99.5 | – | 55.6 | 46.9 | 95.8 | 98.2 | 102.3 | 95.6 | 91.5
COc1ccc(OC)c(NC(=O)CSc2ccc(-c3cccnc3)nn2)c1 | – | – | – | – | – | – | · | · | · | · | · | · | ·
CC(=O)N(/N=C1\Sc2ccccc2C1=O)c1cccc(C)c1 | 39.9 | 93.6 | 92.3 | – | 93.0 | – | 75.9 | – | – | 84.0 | 57.5 | – | –
O=C(NCCc1ccccc1)c1cccc(N2CCCC2=O)c1 | 35.0 | – | – | – | – | – | 52.5 | 33.2 | · | · | · | · | ·
Cc1ccc2cc(NC(=O)c3ccccc3)ccc2n1 | 18.4 | 52.9 | 61.9 | – | 64.4 | – | – | – | – | – | 81.2 | 73.5 | 62.7
CCN(CC)C(=O)COc1coc(CN2CCN(c3ccccc3F)CC2)cc1=O | – | – | – | – | – | – | · | · | · | · | · | · | ·
